Measles CPE: compounds protecting cells from measles virus cytopathic effect, primary screen, measles RdRp inhibitor project, single point, MLSMR library, absorbance | Measles virus-infected cells, CPE protection | protection (pct of control), % at 4 µM | 140,000 compounds, 1.5% hits | AID 841, 2007; in the data active means protection mostly above about 24%, no sharp cut-off; inactive means mostly below about 26%
Yeast lifespan up: compounds extending yeast replicative lifespan, primary screen, S. cerevisiae, OD615 | AID 775, 2007 | inhibition of the nicotinamide effect, % at 10 µM | S. cerevisiae growth with nicotinamide; deaD strain in restrictive glucose medium | 130,000 compounds, 0.68% hits;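 active means inhibition above a set limit, placed 3 SD over the median of all compounds, cut at about 26% in these data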
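Material: Modified budding yeast, DeaD strain | Medium: Restrictive glucose medium | Probe or stimulus: 1.5 mM nicotinamide | Dosing: Single dose 10 µM compound, 0.25% DMSO | Times: 48 h at 30 °C | Technique: OD615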
BB579 growth dn: growth inhibitors of yeast BB579 in restrictive medium, primary screen, yeast lifespan-shortening project, S. cerevisiae; OD615, 48 h; inhibition, % at 10 µM; 140,000 compounds, 0.51% hits; AID 804, 2007;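 active means inhibition above a set limit, 3 SD over the mean compound inhibition, cut at about 44% in these data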
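System: DeaD yeast strain BB579; buffer or medium: CSMM-D dextrose restrictive medium; technique: OD at 615 nm; schedule: 4 h cell preincubation, 48 h compound exposure, 30 °C humidified; doses: single 10 µM dose; controls: amphotericin B 10 µg/mL, positive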
RAM inhibit: inhibitors of the yeast RAM network, primary screen, dse1pr::URA3 reporter, 5-FOA selection. 190,000 compounds, 1.8% hits. S. cerevisiae dse1pr::URA3 reporter, 5-FOA growth OD615, 2 d; analog-sensitive cbk1-as2 kinase mutant strain. inhibition, % at 50 µM;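 active means inhibition above a set limit, 3 SD over mean compound inhibition, cut at about 8.4% in these data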;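 further: inhibition rescues growth on 5-FOA so higher OD means more RAM inhibition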
Each line names hits and unclear results; the compound was inactive in the other large screens. Compounds with a hit are over-represented: about 3.6% of the library has one in this group of screens.

CCOCCCNC(=S)N1CCCN(c2nc3cc(C)ccc3cc2C#N)CC1	none (no result: Measles CPE, Yeast lifespan up, BB579 growth dn)
NC(=O)c1ccsc1NC(=O)CSc1nnc2ccccn12	none (no result: Measles CPE, Yeast lifespan up, BB579 growth dn)
CN(CCCC(=O)NC1CC(C)(C)NC(C)(C)C1)S(=O)(=O)c1ccc([N+](=O)[O-])cc1	none (no result: Measles CPE, Yeast lifespan up, BB579 growth dn)
COc1ccc(Cn2nnnc2C(C(C)C)N2CCc3ccccc32)cc1 (configuration not stated)	RAM inhibit 11
Cc1ccc(-n2nnnc2SCc2nnc(-c3ccccc3Br)o2)c(C)c1	RAM inhibit 11
COc1ccccc1OCCN1CSC(=S)N(C)C1	Measles CPE 34.5, BB579 growth dn 52.5
COC(=O)c1nc(NC(=O)C(C)(C)C)n[nH]1	Measles CPE 35.8
S=C(NCc1ccco1)NCC(c1ccco1)N1CCCCC1 (configuration not stated)	none (no result: Measles CPE, Yeast lifespan up, BB579 growth dn)
CC1CCc2c(C(=O)Nc3ccc(OC(F)(F)F)cc3)csc2C1 (configuration not stated)	none
CC(=O)c1sc2nc(-c3ccc(C)cc3)c3c(c2c1N)CCCC3	none
CCn1c(SCC(=O)NCc2cccs2)nnc1-c1ccco1	Measles CPE 26
O=C(NNc1nc(-c2ccccc2)c2cc(Br)ccc2n1)c1ccc(S(=O)(=O)N2CCCCC2)cc1	Measles CPE 47
O=C(CCCC(=O)N(CC(=O)NC1CCCCC1)Cc1ccc2c(c1)OCO2)Nc1ccccn1	Yeast lifespan up 28
O=C(COC(=O)c1n[nH]c2ccccc12)NC(=O)NCc1ccco1	Measles CPE 25
Cc1ccc(C)c(OCCn2cc(/C=C(/C#N)C(=O)NCC3CCCO3)c3ccccc32)c1 (configuration not stated)	RAM inhibit 8.8
Cc1ccc(S(=O)(=O)N2CCCC2C(=O)OCc2ccccc2)cc1 (configuration not stated)	RAM inhibit 9.4
COc1ccc(O)c(-c2cc(C(F)(F)C(F)F)nc(-c3ccccc3)n2)c1	RAM inhibit 9.1
CN(C(=O)c1cccnc1)c1nnc(-c2cnccn2)s1	none
COC(=O)C1C(=O)c2c([nH]c(C(=O)OC3CCCC3C)c2C)CC1C (configuration not stated)	none
Cc1ccccc1-c1nc2sc3c(c2c(=O)n1N)CCCC3	none
CC(=O)Nc1nc2ccccc2n1CCN1CCOCC1	none (no result: Yeast lifespan up)
CCOc1cc(/C=N/NC(=O)c2ccncc2)ccc1OS(C)(=O)=O	none
O=S(=O)(NCCSc1ccc(Cl)cc1)c1ccc2c(c1)OCCO2	none
CCC(c1nnnn1C1CCCC1)N1CCC(C(N)=O)CC1 (configuration not stated)	none (no result: Measles CPE, Yeast lifespan up, BB579 growth dn)
CCCCOc1ccc([N+](=O)[O-])cc1C(=O)O	none (no result: Measles CPE, Yeast lifespan up, BB579 growth dn)
CNC(=O)c1c(C)noc1C	none (no result: Measles CPE, Yeast lifespan up, BB579 growth dn)
C=CCN(CC=C)S(=O)(=O)c1ccc2nc(NC(=O)C(C)C)sc2c1	Yeast lifespan up 76
COC(=O)c1cn(CCOc2ccc(C)cc2)c2ccccc12	none
O=C(Nc1ccc(O)cc1)C1CCCO1 (configuration not stated)	Yeast lifespan up 53
CCC1(C)OC(=O)NN(c2ccc(C)cc2)C1(C)O (configuration not stated)	none
CC(C)CCSc1nc(N2CCOCC2)c2c(c1C#N)CC(C)(C)OC2	RAM inhibit 10
CCOc1ccc(/C=C2\SC(=S)N(Nc3ccccc3)C2=O)cc1OC	none
Cc1ccc(NC(=O)c2cncc(Br)c2)cc1S(=O)(=O)N(C)C	none
Cc1cccc(C(=O)Oc2csc(=S)n2C(=O)c2cccc(C)c2)c1	BB579 growth dn 44 (no result: Yeast lifespan up)
O=C(O)c1cc(N2C(=O)C3C4C=CC(C4)C3C2=O)ccc1N1CCOCC1 (configuration not stated)	none (no result: Measles CPE, Yeast lifespan up, BB579 growth dn)
O=C1/C(=C\c2ccc3ccccc3c2)CCCc2ccccc21	RAM inhibit 11 (no result: Yeast lifespan up)
COc1ccc(NS(=O)(=O)c2ccc(N3CCOCC3)c(NC(=O)c3ccc(OC)cc3)c2)cc1	RAM inhibit 8.6
O=C(CSc1nnc(Cc2cccs2)n1Cc1ccco1)Nc1cccc(Cl)c1	none
COc1ccc(C(=O)Nc2cc([N+](=O)[O-])ccc2N2CCCC2)cc1	RAM inhibit 8.5 (no result: Measles CPE, Yeast lifespan up, BB579 growth dn)
O=C(/C=C/c1ccc(O)c(O)c1)c1ccc(S(=O)(=O)N2CCCCCC2)cc1	RAM inhibit 9.4
O=C(/C=C/c1cn(-c2ccccc2)nc1-c1cccnc1)c1ccco1	none (no result: Measles CPE, Yeast lifespan up, BB579 growth dn)
COc1ccc(-n2nc3c(c2NC(=O)c2ccc(S(=O)(=O)N4CCOCC4)cc2)CS(=O)(=O)C3)cc1	none (no result: Measles CPE, Yeast lifespan up, BB579 growth dn)
COc1ccc(OC)c(CN2CCN(Cc3cccc4ccccc34)CC2)c1	none (no result: Measles CPE, Yeast lifespan up, BB579 growth dn)
O=C(C(=O)N1CCN(c2ccc(F)cc2)CC1)c1c[nH]c2ccccc12	RAM inhibit 10.3 (no result: Measles CPE, Yeast lifespan up, BB579 growth dn)
O=C(CSC1=NCCS1)N1CCN(c2ccc(Cl)cc2)CC1	BB579 growth dn 50.9
CCOC(=O)C1=C(N)Oc2c(c(=O)[nH]c3ccccc23)C1c1ccccc1 (configuration not stated)	none
COc1ccc(C)cc1NC(=O)CSc1nnc(-c2ccccn2)n1Cc1ccco1	none
COC(=O)CNC(=O)C1(C)C=CCN1C(=O)c1ccccc1 (configuration not stated)	none
Cc1ccc(CNC(=O)C23CN(Cc4ccccc4)CC2C(c2ccc([N+](=O)[O-])cc2)=NO3)cc1 (configuration not stated)	Measles CPE 41
COc1ccc(C(C)NC(=O)c2ccccc2)cc1 (configuration not stated)	Yeast lifespan up 84
COC(=O)CSCC(=O)Nc1nnc(-c2cccc(C)c2)s1	none (no result: Measles CPE, Yeast lifespan up, BB579 growth dn)
CCC(=O)c1ccc(Oc2ccc(C(=O)c3ccc(C)cc3)cc2[N+](=O)[O-])cc1	RAM inhibit 11
NC(=O)c1ccsc1NC(=O)CSc1nc2ccccc2c(=O)n1CCCO	RAM inhibit 8.9
CC1(C)CC(=O)c2cnc(NC(=O)CSc3nc4ccccc4o3)nc2C1	Measles CPE 17 (no result: Yeast lifespan up)
Clc1ccccc1CSc1cc2c(nn1)-c1ccccc1CC2	RAM inhibit 10
CC(C)(C)C(=O)N1CCC(O)(CS(=O)(=O)Cc2ccccc2)CC1	none (no result: Measles CPE, Yeast lifespan up, BB579 growth dn)
CC(C)COC(=O)Cn1cnc2ccc(Br)cc2c1=O	Yeast lifespan up 27
COc1ccc(C)cc1NC(=O)CSc1nnc(COc2ccccc2)n1Cc1ccco1	RAM inhibit 9.5
CCCCn1c(SCC(=O)Nc2cc(C)[nH]n2)nc2ccsc2c1=O	none
CSc1nc(N2CCOCC2)c2c(c1C#N)CC(C)(C)OC2	none
COc1cccc(NC(=O)C(NCC(C)(C)CN(C)C)c2ccccc2)c1 (configuration not stated)	Measles CPE 46
Cc1ccc(S(=O)(=O)N2CCN(C(=O)CCC(=O)NCc3ccc(F)cc3)CC2)cc1	none
Nc1ccc(O)c2c1C(=O)c1ccccc1C2=O	BB579 growth dn 69
Cc1cccc(OC(=O)c2ccc3nccnc3c2)c1	none
